# Reference: paper PMC2671235 (Biochemistry, 2009)
# “Also recorded” adds a separate entry of the source. Where two headings read alike, the source gives them in different places. Ends that are not written are not given here.
# Key:
# [1] = biological target: T1, S100A11 (Homo sapiens, UniProt P31949); experiment: Trp fluorescence titration of AnI with S100A11; type: binding
# T1 sequence (P31949 1-105): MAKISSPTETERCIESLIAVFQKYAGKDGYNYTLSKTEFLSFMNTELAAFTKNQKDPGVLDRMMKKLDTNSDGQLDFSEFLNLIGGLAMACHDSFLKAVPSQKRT
# Outline: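 Intrinsic Trp emission of 2 μM peptide, excited at 295 nm and read at 305–400 nm. Protein was added stepwise in 1.2 μM increments to 10 μM, a final 5:1 protein:peptide ratio. Emission intensity and maximum were followed. Kd came from fitting the intensity change against protein concentration to a model with two identical sites per dimer.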
# [2] = biological target: T2, S100A6 (Homo sapiens, UniProt P06703); experiment: Trp fluorescence titration of AnI with S100A6; type: binding
# [3] = test system: S100 protein family members (S100A1-S100A13, S100B, S100P, S100Z); experiment: Trp fluorescence screen of AnI against other S100 proteins; type: binding, human; conditions: any S100 protein other than S100A11 and S100A6; protein:peptide ratio up to 5:1
# Outline: (§1)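 This screen used a thermostated cell, 295 nm excitation, and emission scanned over 305–400 nm. Concentrated protein in assay buffer was added stepwise to 2 μM AnI, up to 10 μM protein (5:1). For Trp-containing S100A1, A3, A8, A9 and A13, AnI was instead added to 2 μM protein up to 5:1 peptide:protein, and protein-only spectra were subtracted.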
# [4] = test system: calmodulin; experiment: Trp fluorescence screen of AnI against calmodulin; type: binding; conditions: protein:peptide ratio up to 5:1
# Outline: as §1
# [5] = biological target: T1, S100A11; experiment: ITC of AnI binding to Ca2+-S100A11
# Outline: (§2)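 VP-ITC in 20 mM Tris, 0.2 mM EDTA, 1 mM TCEP, pH 7.5 with 5 mM calcium. Protein and peptide were co-dialysed with three buffer changes at 4°C. Because of its limited solubility, the AnI peptide was placed in the cell and the S100 protein titrated from the syringe. Runs were done at five temperatures (15–35°C). Integrated injection heats were fitted to a two identical non-interacting sites per dimer model.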
# [6] = biological target: T2, S100A6; experiment: ITC of AnI binding to Ca2+-S100A6; conditions: different temperatures, relative to free energy of binding
# Outline: as §2
# [7] = Far-UV CD of free peptides; type: physicochemical; conditions: TFE up to 60%, with or without calcium
# Outline: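 Peptides were run at […] in 20 mM Tris, 3 mM DTT, 0.2 mM EDTA, pH 7.5, without or with 5 mM calcium. TFE was added up to 60% final. Buffer-corrected ellipticity was converted to mean residue ellipticity. Fraction helicity was taken from [Θ]222 against temperature-dependent fully coiled and fully helical reference values.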
# [8] = biological target: T1, S100A11; experiment: Far-UV CD difference spectra, peptide with S100A11; type: binding; conditions: for fractional helicity upon binding: far-UV CD difference spectra, 10 μM protein, 50 μM peptide, 5 mM calcium; for coil-to-helix transition upon binding: far-UV CD, Ca2+-S100A11
# Outline: (§3)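 Recombinant S100 protein expressed in E. coli BL21(DE3), purified by phenyl-Sepharose and Sephadex G-75; S100A10 eluted in 8 M urea and refolded by dialysis. Far-UV CD recorded 250–200 nm on 10 μM protein plus 50 μM peptide in binding buffer with 5 mM calcium. Difference spectrum: complex minus free peptide minus free protein, converted to mean residue ellipticity assuming saturated sites. Fraction helicity derived from [Θ]222 against temperature-dependent coil and helix reference values.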
# [9] = biological target: T2, S100A6; experiment: Far-UV CD difference spectra, AnI with S100A6; type: binding
# [10] = test system: S100A6-Y84S; experiment: Far-UV CD difference spectra, AnI with S100A6-Y84S; type: binding, human; conditions: 5 mM calcium
# Outline: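 Spectra of 10 μM protein with 50 μM AnI in 5 mM calcium binding buffer were recorded at 250–200 nm. The difference spectrum was complex minus free peptide minus free protein, converted to mean residue ellipticity assuming saturated sites.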
# [11] = test system: S100A6 variants (Y73F, Y84S, Y73F/Y84S); experiment: Binding affinity of AnI for substituted S100A6 variants; parameters: species or system human; conditions: data not shown
# [12] = Analytical equilibrium ultracentrifugation; type: physicochemical; conditions: 4°C, 35,000 rpm, 20 mM Tris, 1 mM TCEP, 0.2 mM EDTA, pH 7.5, absence or presence of 5 mM calcium; single species fit
# Outline: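 Peptides were N-terminally acetylated; AnII carried an added C-terminal Tyr. Concentrations came from ε280 of 5,500 (AnI) and 1,490 (AnII) M−1 cm−1. Radial distributions were fitted to a single-species equilibrium equation using partial specific volumes of 0.748 (AnI) and 0.745 (AnII) cm3/g.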
# [13] = Trp fluorescence emission of free AnI; type: physicochemical; conditions: free AnI in solution, excitation 295 nm, emission 305-400 nm, pH 7.5
# [14] = test system: sixteen members of S100 protein family; experiment: Screen of peptides against S100 family; type: binding, human; conditions: S100 proteins other than the partners found (S100A6, S100A10, S100A11)
# [15] = test system: S100A10; conditions: literature; ref [15]; cited from earlier work
# [16] = test system: S100A11; conditions: cited from earlier work
# [17] = biological target: T3, S100A10 (Homo sapiens, UniProt P60903); experiment: ITC of AnII binding to S100A10
# T3 sequence (P60903 whole entry): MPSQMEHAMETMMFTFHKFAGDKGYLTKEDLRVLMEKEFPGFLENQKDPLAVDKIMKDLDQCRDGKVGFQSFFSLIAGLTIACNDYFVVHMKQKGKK
# Outline: (§4)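 Isothermal titration calorimetry in 20 mM Tris, 0.2 mM EDTA, 1 mM TCEP, pH 7.5. S100A10 was run with 5 mM calcium or without calcium; Ca2+-S100A11 was run with or without 100 mM NaCl. Protein and peptide were co-dialysed at 4°C. Screens injected 2 μL of about 0.75 mM peptide into about 20–25 μM protein at 10 and 25°C, continuing to saturation when heat appeared. Integrated heats were fit to two sequential sites per dimer, over five temperatures. ΔCp was taken from the slope of ΔHcal against temperature.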
# [18] = biological target: T1, S100A11; experiment: ITC of AnII binding to Ca2+-S100A11
# Outline: as §4
# [19] = biological target: T3, S100A10; experiment: Far-UV CD difference spectra, AnII with S100A10; type: binding
# Outline: as §3
# [20] = test system: Ca2+-S100P; conditions: ref [25], cited from earlier work
# [21] = test system: calmodulin; conditions: ref [27]; cited from earlier work
# [22] = 5 mM calcium, pH 7.5, excitation 295 nm
# [23] = literature, AnII labeled with Prodan in that study, ref [15]
# [24] = ITC screen and calcium dependence
# [25] = slope of ΔHcal vs temperature, ITC at 5 temperatures
substance,measurement,setting,value
Ac-AMVSEFLKQAWFIE [AnI],Kd,[1],5 ± 1 µM
same,fluorescence emission maximum wavelength of AnI in presence of Ca2+-S100A11,[1]; [22],350 nm
same,change in Trp emission spectra without calcium,[1]; S100A11 in the absence of calcium,very little change in the emission spectra
same,binding,"[1]; Trp fluorescence screen, Ca2+-S100A11",AnI has been found to bind Ca^2+-S100A6 and Ca^2+-S100A11
same,fluorescence emission maximum wavelength of AnI upon addition of Ca2+-S100A6,[2]; [22],352 nm
same,change in Trp fluorescence without calcium,[2]; S100A6 in the absence of calcium,No changes in Trp-fluorescence
same,binding,"[2]; Trp fluorescence screen, Ca2+-S100A6",AnI has been found to bind Ca^2+-S100A6
same,change in Trp fluorescence (emission maximum or intensity) in screen,[3],did not show changes in Trp fluorescence
same,change in Trp fluorescence / binding in screen,[4],did not show changes in Trp fluorescence; also recorded: Neither peptide was found to bind to calmodulin
same,Kd,[5],5 ± 2 µM
same,temperature dependence of dissociation constant,"[5]; ITC, 15-35°C",does not depend significantly on temperature
same,enthalpy of binding ΔHcal at 15°C,"[5]; ITC, 15°C, 5 mM calcium",-4 kJ/mol
same,enthalpy of binding ΔHcal at 35°C,"[5]; ITC, 35°C, 5 mM calcium",-30 kJ/mol
same,free energy of binding ΔG=−RTln(Kd),"[5]; per binding site, from ITC Kd",≈ 30 kJ/mol; also recorded: ≈ 26 kJ/mol
same,"ΔCp,exp","[5]; slope of ΔHcal vs temperature, ITC 15-35°C, 5 mM calcium",−1.3±0.2 kJ/(mol·K)
same,enthalpy of binding (sign/size),[6],either negative or positive but small relative to the free energy of binding
same,secondary structure in TFE,[7],far-UV CD spectra characteristic of helices
same,fractional helicity upon binding,[8],0.59
same,coil-to-helix transition upon binding,[8],undergo a coil-to-helix transition upon binding
same,far-UV CD difference spectrum,"[9]; AnI with Ca2+-S100A6 wild type, 10 μM protein, 50 μM AnI, 5 mM calcium",A noted lower elipticity
same,coil-to-helix transition upon binding,"[9]; far-UV CD, Ca2+-S100A6",undergo a coil-to-helix transition upon binding
same,far-UV CD difference spectrum,[10],the difference spectrum for the Y84S variant has a similar spectrum to that of the wild type
same,effect of S100A6 substitutions on binding affinity,[11],the substitutions do not have a significant effect on the binding affinity
same,molecular mass in solution (oligomeric state),[12],1.9 ± 0.07 kDa
same,fluorescence emission maximum wavelength of free AnI,[13],approximately 359 nm
same,binding to the other S100 proteins,[14],bind to only these S100 proteins and not the others
same,binding,[15],S100A10 binds AnII but not AnI
same,binding,[16]; [23],S100A11 binds AnI but not AnII
Ac-STVHEILSKLSLEGY [AnII],effect of calcium on ITC binding,[17]; 5 mM calcium compared with absence of calcium,very similar to the data obtained in the absence of calcium
same,binding,[17]; [24],the binding is independent of calcium; also recorded: AnII has been found to bind S100A10
same,enthalpy of binding (sign/size),"[17]; ITC, total enthalpy from both binding sites, entire temperature range",large and negative; also recorded: exothermic
same,"ΔCp,exp",[17]; [25],−2.4±0.3 kJ/(mol·K)
same,effect of ionic strength on thermodynamics of binding,[18]; 100 mM NaCl,did not have any effect on the thermodynamics of binding
same,enthalpy of binding (sign/size),[18]; ITC,endothermic but small relative to the Gibbs energy of binding
same,binding,[18]; [24],this binding to S100A11 is also modulated by calcium; also recorded: AnII has been found to bind S100A10 and Ca^2+-S100A11
same,"ΔCp,exp",[18]; [25],−1.1±0.2 kJ/(mol·K)
same,secondary structure in TFE,[7],far-UV CD spectra characteristic of helices
same,fractional helicity upon binding,[8],0.57
same,coil-to-helix transition upon binding,[8],undergo a coil-to-helix transition upon binding
same,helicity when bound,[19]; compared to AnII bound to S100A11,AnII becomes more helical when bound to S100A10 compared to when it is bound to S100A11
same,coil-to-helix transition upon binding,"[19]; far-UV CD, S100A10",undergo a coil-to-helix transition upon binding
same,molecular mass in solution (oligomeric state),[12],1.9 ± 0.16 kDa
same,binding to the other S100 proteins,[14],bind to only these S100 proteins and not the others
same,binding,[15],S100A10 binds AnII but not AnI
same,binding,"[16]; NMR spectroscopy, ref [16]",AnII can interact with Ca^2+-S100A11
same,binding,[16]; [23],S100A11 binds AnI but not AnII
melittin: peptide with the ability to bind both S100P and calmodulin,ΔCp,[20]; melittin binding to Ca2+-S100P,−2.5±0.5 kJ/(mol·K)
same,binding,[20],has the ability to bind both S100P
same,binding,[21],has the ability to bind both S100P ([25]) and calmodulin
